Reference: ChEMBL document CHEMBL1121740, “2-l-Rhamnopyranosyl[1,2,4]triazolo[1,5-a]pyridine. 4' and 3' Oxidation products. Synthesis and structure-activity relationships” (J Med Chem, 1981)
In brackets after ≈: the same amount, converted by molar mass. One block for each compound: values may come before it.

What was measured:
[1] = Cytotoxic dose that inhibit multiplication of normal fibroblast cells (C3H cells); format: cell-based; conditions: mouse, read-out: CD50 (the source's name)
In short: (§1)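 Growth assay on C3H mouse fibroblasts. 10⁴ cells are seeded per well, and different doses of product are added 24 h later. Cellular growth and morphology are examined on day +5.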

[2] = Cytotoxicity at 10 ug/mL against MSV transformed (S+L-cells) cells; format: cell-based; conditions: mouse
In short: (§2)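 Colony-forming (plating efficiency) assay. 200 C3H or S+L- 3T3 FL cells per well, grown in McCoy's 5a with 10% heat-inactivated FCS. Various product concentrations are added 24 h after seeding. Colonies are stained with May Grunwald Giemsa and counted on day +9. Percent colony formation is taken relative to untreated control cells, set as 100% plating efficiency.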

[3] = Cytotoxicity at 20 ug/mL against normal mouse fibroblasts (C3H cells) cells; format: cell-based; in short: as §2
[4] = Percent inhibition at 10 ug/mL for focus formation using MLV assay on S+L- cells; format: functional; conditions: Mus musculus
[5] = Percent inhibition at 20 ug/mL for focus formation on day +5, using MSV assay on C3H cells with optimal amount of helper virus; format: functional; conditions: Mus musculus
In short: (§3)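 MSV focus assay on C3H cells. 8 × 10⁴ cells are seeded per 60-mm dish and pretreated 24 h later with 20 µg/mL DEAE-dextran. Cells are infected with diluted MSV alone or MSV plus MuLV helper, with adsorption for 30 min at 37 °C. Filtered aqueous compound, diluted in medium, is added right after infection. Foci are counted on days 5 and 10. MSV titer was 7×10⁶.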

[6] = Percent inhibition at 5 ug/mL for focus formation using MLV assay on S+L- cells; format: functional; conditions: Mus musculus
[7] = Percent inhibition at 20 ug/mL for focus formation on day +10, using MSV assay on C3H cells without the addition of helper virus; format: functional; conditions: Mus musculus; in short: as §3
Murine leukemia virus = experiment: Inhibitory dose against MSV titer in the absence of Murine leukemia virus on day +10; format: functional, Mus musculus; conditions: read-out: ID50 (the source's name); in short: as §3
[8] = Percent inhibition at 10 ug/mL for focus formation on day +5, using MSV assay on C3H cells without the addition of helper virus; format: functional; conditions: Mus musculus; in short: as §3
[9] = Percent inhibition at 5 ug/mL for focus formation on day +10, using MSV assay on C3H cells without the addition of helper virus; format: functional; conditions: Mus musculus; in short: as §3
[10] = Percent inhibition at 5 ug/mL for focus formation on day +5, using MSV assay on C3H cells without the addition of helper virus; format: functional; conditions: Mus musculus; in short: as §3
[11] = Percent inhibition at 3 ug/mL for focus formation using MLV assay on S+L- cells; format: functional; conditions: Mus musculus
[12] = Cytotoxic dose that inhibit multiplication of normal fibroblasts; conditions: mouse, read-out: CD50 (the source's name); in short: as §1
[13] = Cytotoxicity at 5 ug/mL against normal mouse fibroblasts (C3H cells) cells; format: cell-based; in short: as §2
[14] = Cytotoxicity at 20 ug/mL against MSV transformed (S+L-cells) cells; format: cell-based; conditions: mouse; in short: as §2
[15] = Cytotoxicity at 5 ug/mL against MSV transformed (S+L-cells) cells; format: cell-based; conditions: mouse; in short: as §2
[16] = Percent inhibition at 10 ug/mL for focus formation on day +5, using MSV assay on C3H cells with optimal amount of helper virus; format: functional; conditions: Mus musculus; in short: as §3
[17] = Percent inhibition at 5 ug/mL for focus formation on day +5, using MSV assay on C3H cells with optimal amount of helper virus; format: functional; conditions: Mus musculus; in short: as §3
[18] = Percent inhibition at 3 ug/mL for focus formation on day +5, using MSV assay on C3H cells without the addition of helper virus; format: functional; conditions: Mus musculus; in short: as §3
[19] = Percent inhibition at 3 ug/mL for focus formation on day +10, using MSV assay on C3H cells without the addition of helper virus; format: functional; conditions: Mus musculus; in short: as §3
[20] = Percent inhibition at 3 ug/mL for focus formation on day +5, using MSV assay on C3H cells with optimal amount of helper virus; format: functional; conditions: Mus musculus; in short: as §3
[21] = Toxic effect on S+L-cell colony formation; format: toxicity; conditions: mouse, S+L- cells; read-out: TD50 (the source's name)
In short: (§4)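 S+L- (MSV-transformed 3T3 FL) cells grown in McCoy's 5a with 10% heat-inactivated fetal calf serum and antibiotics. Plating efficiency assay: 200 cells seeded per 35-mm well; product added at various concentrations 24 h after seeding. Colonies stained with May Grunwald Giemsa and counted on day +9. Colony formation expressed relative to untreated controls taken as 100% plating efficiency.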

[22] = Percent inhibition at 20 ug/mL for focus formation on day +5, using MSV assay on C3H cells without the addition of helper virus; format: functional; conditions: Mus musculus; in short: as §3
[23] = Percent inhibition at 10 ug/mL for focus formation on day +10, using MSV assay on C3H cells without the addition of helper virus; format: functional; conditions: Mus musculus; in short: as §3
[24] = Cytotoxicity at 10 ug/mL against normal mouse fibroblasts (C3H cells) cells; format: cell-based; in short: as §2
[25] = Percent inhibition at 100 ug/mL for focus formation on day +5, using MSV assay on C3H cells without the addition of helper virus; format: functional; conditions: Mus musculus; in short: as §3
[26] = Percent inhibition at 50 ug/mL for focus formation on day +5, using MSV assay on C3H cells without the addition of helper virus; format: functional; conditions: Mus musculus; in short: as §3
[27] = Percent inhibition at 100 ug/mL for focus formation using MLV assay on S+L- cells; format: functional; conditions: Mus musculus
[28] = Cytotoxicity at 100 ug/mL against normal mouse fibroblasts (C3H cells) cells; format: cell-based; in short: as §2
[29] = Percent inhibition at 30 ug/mL for focus formation on day +5, using MSV assay on C3H cells without the addition of helper virus; format: functional; conditions: Mus musculus; in short: as §3
[30] = Percent inhibition at 50 ug/mL for focus formation on day +10, using MSV assay on C3H cells without the addition of helper virus; format: functional; conditions: Mus musculus; in short: as §3
[31] = Percent inhibition at 50 ug/mL for focus formation on day +5, using MSV assay on C3H cells with optimal amount of helper virus; format: functional; conditions: Mus musculus; in short: as §3
[32] = Cytotoxicity at 50 ug/mL against MSV transformed (S+L-cells) cells; format: cell-based; conditions: mouse; in short: as §2
[33] = Cytotoxicity at 100 ug/mL against MSV transformed (S+L-cells) cells; format: cell-based; conditions: mouse; in short: as §2
[34] = Percent inhibition at 30 ug/mL for focus formation on day +10, using MSV assay on C3H cells without the addition of helper virus; format: functional; conditions: Mus musculus; in short: as §3
[35] = Percent inhibition at 50 ug/mL for focus formation using MLV assay on S+L- cells; format: functional; conditions: Mus musculus
[36] = Percent inhibition at 100 ug/mL for focus formation on day +5, using MSV assay on C3H cells with optimal amount of helper virus; format: functional; conditions: Mus musculus; in short: as §3
[37] = Percent inhibition at 100 ug/mL for focus formation on day +10, using MSV assay on C3H cells without the addition of helper virus; format: functional; conditions: Mus musculus; in short: as §3
[38] = Toxic effect on C3H cell colony formation; format: toxicity, cell-based; conditions: mouse, C3H cells; read-out: TD50 (the source's name); in short: as §2
[39] = Inhibitory action of Murine leukemia virus titer on S+L-cell in presence of the compound; format: functional; conditions: Mus musculus; read-out: ID50 (the source's name)
[40] = Percent inhibition at 30 ug/mL for focus formation using MLV assay on S+L- cells; format: functional; conditions: Mus musculus
[41] = Toxic effect on S+L- cell colony formation; format: toxicity; conditions: mouse, S+L- cells; read-out: TD50 (the source's name); in short: as §4
[42] = Cytotoxicity at 250 ug/mL against MSV transformed (S+L-cells) cells; format: cell-based; conditions: mouse; in short: as §2
[43] = Cytotoxicity at 50 ug/mL against normal mouse fibroblasts (C3H cells) cells; format: cell-based; in short: as §2
[44] = Cytotoxicity at 250 ug/mL against normal mouse fibroblasts (C3H cells) cells; format: cell-based; in short: as §2
[45] = Percent inhibition at 30 ug/mL for focus formation on day +5, using MSV assay on C3H cells with optimal amount of helper virus; format: functional; conditions: Mus musculus; in short: as §3
[46] = Percent inhibition at 2.5 ug/mL for focus formation on day +5, using MSV assay on C3H cells with optimal amount of helper virus; format: functional; conditions: Mus musculus; in short: as §3
[47] = Percent inhibition at 200 ug/mL for focus formation using MLV assay on S+L- cells; format: functional; conditions: Mus musculus
[48] = Percent inhibition at 200 ug/mL for focus formation on day +10, using MSV assay on C3H cells without the addition of helper virus; format: functional; conditions: Mus musculus; in short: as §3
[49] = Percent inhibition at 200 ug/mL for focus formation on day +5, using MSV assay on C3H cells with optimal amount of helper virus; format: functional; conditions: Mus musculus; in short: as §3
[50] = Percent inhibition at 200 ug/mL for focus formation on day +5, using MSV assay on C3H cells without the addition of helper virus; format: functional; conditions: Mus musculus; in short: as §3

Structure (SMILES): C[C@@H]1O[C@@H](c2nc3c([N+](=O)[O-])cccn3n2)[C@H](O)[C@H](O)[C@@H]1O
CC50 [1]: 400 µg/mL (≈ 1290 µM)

Structure (SMILES): C[C@@H]1O[C@@H](c2nc3c([N+](=O)[O-])cccn3n2)[C@H](O)[C@H](O)[C@H]1O
CC50 [1]: 500 µg/mL (≈ 1610 µM)

IC50 (Murine leukemia virus): 9 µg/mL (≈ 30.8 µM)
Structure (SMILES): CC1OC(c2nc3c([N+](=O)[O-])cccn3n2)=CC(O)C1O (stereo unspecified)
Colony formation [2]: 18% | Colony formation [3]: 2% | inhibition at 10 µg/mL [4]: 82.5% | inhibition at 20 µg/mL [5]: 76% | inhibition at 5 µg/mL [6]: 50% | inhibition at 20 µg/mL [7]: 70% | inhibition at 10 µg/mL [8]: 64% | inhibition at 5 µg/mL [9]: 30% | inhibition at 5 µg/mL [10]: 44% | inhibition at 3 µg/mL [11]: 30% | CC50 [12]: 62.5 µg/mL (≈ 214 µM) | Colony formation [13]: 71.5% | Colony formation [14]: 0% | Colony formation [15]: 49% | inhibition at 10 µg/mL [16]: 50% | inhibition at 5 µg/mL [17]: 26% | inhibition at 3 µg/mL [18]: 15% | inhibition at 3 µg/mL [19]: 0% | inhibition at 3 µg/mL [20]: 39% | CC50 [21]: 5 µg/mL (≈ 17.1 µM) | inhibition at 20 µg/mL [22]: 91% | inhibition at 10 µg/mL [23]: 58% | Colony formation [24]: 27%

IC50 (Murine leukemia virus): 145 µg/mL (≈ 470 µM)
Structure (SMILES): CC1OC(c2nc3c([N+](=O)[O-])cccn3n2)C(O)C(O)C1=O (stereo unspecified)
inhibition at 100 µg/mL [25]: 67% | inhibition at 50 µg/mL [26]: 54% | inhibition at 100 µg/mL [27]: 80% | Colony formation [28]: 76% | inhibition at 30 µg/mL [29]: 35% | inhibition at 50 µg/mL [30]: 14% | inhibition at 50 µg/mL [31]: 46% | Colony formation [32]: 81% | Colony formation [33]: 25% | inhibition at 30 µg/mL [34]: 0% | inhibition at 50 µg/mL [35]: 55% | inhibition at 100 µg/mL [36]: 78% | inhibition at 100 µg/mL [37]: 42% | CC50 [38]: 150 µg/mL (≈ 487 µM) | IC50 [39]: 43 µg/mL | inhibition at 30 µg/mL [40]: 35% | CC50 [41]: 73 µg/mL (≈ 237 µM) | Colony formation [42]: 0% | Colony formation [43]: 109% | Colony formation [44]: 21% | inhibition at 30 µg/mL [45]: 31%

Structure (SMILES): O=[N+]([O-])c1cccn2nc([C@@H]3O[C@H](CO)[C@@H](O)[C@H]3O)nc12
Colony formation [2]: 46% | Colony formation [15]: 79.6% | inhibition at 2.5 µg/mL [46]: 47% | inhibition at 5 µg/mL [17]: 62%

Structure (SMILES): CC1OC(c2nc3c(N)cccn3n2)C(O)C(O)C1O (stereo unspecified)
inhibition at 200 µg/mL [47]: 50% | inhibition at 200 µg/mL [48]: 0% | inhibition at 200 µg/mL [49]: 11% | Colony formation [28]: 115% | Colony formation [33]: 83% | IC50 [39]: 200 µg/mL | inhibition at 200 µg/mL [50]: 0% | Colony formation [42]: 94% | Colony formation [44]: 108%
